This note sets out measurements from ChEMBL document CHEMBL4400556, “β-Lactones: A Novel Class of Ca2+-Independent Phospholipase A2 (Group VIA iPLA2) Inhibitors with the Ability To Inhibit β-Cell Apoptosis” (J Med Chem, 2019).

Data set [1] has as its target T1, 85/88 kDa calcium-independent phospholipase A2 (Homo sapiens) (UniProt O60733).
T1 sequence (whole entry): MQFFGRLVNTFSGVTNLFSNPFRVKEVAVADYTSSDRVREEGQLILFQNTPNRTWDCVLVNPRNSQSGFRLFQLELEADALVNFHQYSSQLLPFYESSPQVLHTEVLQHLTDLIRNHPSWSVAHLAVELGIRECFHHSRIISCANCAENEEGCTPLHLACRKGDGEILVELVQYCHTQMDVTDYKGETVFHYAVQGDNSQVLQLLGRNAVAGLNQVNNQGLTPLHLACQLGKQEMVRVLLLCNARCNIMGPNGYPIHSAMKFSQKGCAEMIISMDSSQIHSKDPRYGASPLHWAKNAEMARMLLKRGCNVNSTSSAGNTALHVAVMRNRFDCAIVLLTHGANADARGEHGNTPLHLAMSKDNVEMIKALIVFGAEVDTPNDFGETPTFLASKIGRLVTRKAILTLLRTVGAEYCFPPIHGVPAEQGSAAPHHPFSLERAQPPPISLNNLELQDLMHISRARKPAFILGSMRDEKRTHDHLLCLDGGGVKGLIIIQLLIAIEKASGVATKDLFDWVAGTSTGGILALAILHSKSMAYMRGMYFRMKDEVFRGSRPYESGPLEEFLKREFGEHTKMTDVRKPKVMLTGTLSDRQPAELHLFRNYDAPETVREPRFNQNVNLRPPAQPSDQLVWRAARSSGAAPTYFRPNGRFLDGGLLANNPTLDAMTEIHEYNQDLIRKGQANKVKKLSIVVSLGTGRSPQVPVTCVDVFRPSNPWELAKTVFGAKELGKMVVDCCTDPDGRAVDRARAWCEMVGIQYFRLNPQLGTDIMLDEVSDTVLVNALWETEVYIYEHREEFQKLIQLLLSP
Description: Inhibition of human recombinant G6A iPLA2 at 0.091 mole fraction using arachidonyl-1-14C PAPC and PAPC incubated for 30 mins by HPLC-MS analysis based radioactivity-based group specific mixed micelle assay relative to control. The method, boiled down:
(§1)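 Human recombinant GVIA iPLA2, radioactivity mixed-micelle assay. Substrate: 400 μM Triton X-100, 98.3 μM PAPC, 1.7 μM arachidonyl-1-14C PAPC. Buffer: 100 mM HEPES pH 7.5, 2 mM ATP, 4 mM DTT. Screened at 0.091 mole fraction from DMSO.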

For data set [2], the target named is T2, Cytosolic phospholipase A2 (Homo sapiens) (UniProt P47712).
T2 sequence (whole entry): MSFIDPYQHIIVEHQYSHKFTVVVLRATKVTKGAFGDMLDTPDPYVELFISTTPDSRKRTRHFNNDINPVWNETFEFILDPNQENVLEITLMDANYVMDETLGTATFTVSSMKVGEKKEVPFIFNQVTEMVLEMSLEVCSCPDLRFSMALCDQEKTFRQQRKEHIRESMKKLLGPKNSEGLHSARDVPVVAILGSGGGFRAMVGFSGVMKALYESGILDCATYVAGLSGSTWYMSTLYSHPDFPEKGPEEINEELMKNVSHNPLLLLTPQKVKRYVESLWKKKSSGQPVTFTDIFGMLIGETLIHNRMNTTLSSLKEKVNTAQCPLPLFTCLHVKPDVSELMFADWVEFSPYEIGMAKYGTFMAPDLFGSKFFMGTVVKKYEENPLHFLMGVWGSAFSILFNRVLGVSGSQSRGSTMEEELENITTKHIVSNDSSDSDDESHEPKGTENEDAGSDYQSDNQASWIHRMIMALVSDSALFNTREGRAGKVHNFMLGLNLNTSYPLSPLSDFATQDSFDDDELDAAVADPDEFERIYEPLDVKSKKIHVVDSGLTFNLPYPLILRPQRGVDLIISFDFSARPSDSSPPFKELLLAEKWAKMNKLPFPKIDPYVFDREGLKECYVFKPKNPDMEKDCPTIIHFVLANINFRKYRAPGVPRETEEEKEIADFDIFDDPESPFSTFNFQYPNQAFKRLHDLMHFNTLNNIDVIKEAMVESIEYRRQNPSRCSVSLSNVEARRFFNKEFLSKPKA
Kind of data set: Inhibition of human recombinant G4A cPLA2 at 0.091 mole fraction using arachidonyl-1-14C PAPC , PAPC and PIP2 incubated for 30 mins by HPLC-MS analysis based radioactivity-based group specific mixed micelle assay. In short, it runs like this: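 Human recombinant GIVA cPLA2, radioactivity mixed-micelle assay. Substrate: 400 μM Triton X-100, 95.3 μM PAPC, 1.7 μM arachidonyl-1-14C PAPC, 3 μM PIP2. Buffer: 100 mM HEPES pH 7.5, 90 μM CaCl2, 2 mM DTT, 0.1 mg/ml BSA. Screened at 0.091 mole fraction from DMSO stock. XI(50) fitted from % inhibition vs log mole fraction.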

Data set [3] deals with T1, 85/88 kDa calcium-independent phospholipase A2 (Homo sapiens). Kind of data set: (§2) Inhibition of human recombinant G6A iPLA2 using arachidonyl-1-14C PAPC and PAPC incubated for 30 mins by HPLC-MS analysis based radioactivity-based group specific mixed micelle assay. In short, it runs like this: as §1
Data set [4] concerns the target T3, 85/88 kDa calcium-independent phospholipase A2 (Homo sapiens, UniProt O60733).
T3 sequence (O60733 whole entry): T1 sequence (whole entry)
The description is as §2. The method, boiled down:
as §1

For data set [5], the species on record is Homo sapiens. Description: Inhibition of human recombinant G5 sPLA2 at 0.091 mole fraction using arachidonyl-1-14C PAPC and PAPC by HPLC-MS analysis based radioactivity-based group specific mixed micelle assay relative to control. The method, boiled down: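 Human recombinant GV sPLA2, radioactivity mixed-micelle assay. Substrate: 400 μM Triton X-100, 98.3 μM PAPC, 1.7 μM arachidonyl-1-14C PAPC. Buffer: 50 mM Tris-HCl pH 8.0, 5 mM CaCl2. Compound added from DMSO at 0.091 mole fraction; percent inhibition measured.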

In data set [6] the test system is INS1. Kind of data set: Inhibition of IL-1beta/IFNgamma-induced apoptosis in rat INS-1 cells at 0.1 uM after 16 hrs by DAPI-based TUNEL assay. It is filed as functional, cell-based. The method, boiled down: (§3)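 INS-1 cells exposed 16 h to IL-1β (100 U/mL) plus IFNγ (300 U/mL), with or without compound (0.10–10 μM) or DMSO vehicle (1 μL/mL). Apoptosis read by TUNEL (green) over total DAPI-stained nuclei, 6 fields per slide. The 6-field mean per slide is one replicate (n=3–12). Results given as mean ± SEM percent apoptotic cells.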

The test system of data set [7] is INS1. Description: Inhibition of IL-1beta/IFNgamma-induced apoptosis in rat INS-1 cells at 1 uM after 16 hrs by DAPI-based TUNEL assay. Type of data set: functional. The following applies: INS1, 16 h. In short, it runs like this: as §3
In data set [8] the test system is INS1. Kind of data set: Inhibition of IL-1beta/IFNgamma-induced apoptosis in rat INS-1 cells at 10 uM after 16 hrs by DAPI-based TUNEL assay. Type of data set: functional. The following applies: INS1, 16 h. The method, boiled down:
as §3

Data set [9] deals with INS1. Description: Cytotoxicity against rat INS-1 cells assessed as cell death at 10 uM after 16 hrs by TUNNEL assay (reference value: 7.06 +/- 0.36%). It is filed as cell-based. The following applies: ins1, 16 h.
The species entered for data set [10] is Homo sapiens. Kind of data set: Selectivity index, ratio of IC50 for inhibition of human recombinant G4A cPLA2 to IC50 for inhibition of human recombinant G6A iPLA2.
Data set [11] relates to INS1. Description: Inhibition of IL-1beta/IFNgamma-induced apoptosis in rat INS-1 cells at 0.1 to 10 uM after 16 hrs by DAPI-based TUNEL assay.

Molecules are shown by their SMILES. Activity calls are given as the source filed them. The calls are words filed in the database; no cut-off is given here.

The inhibition is how much of the control response was suppressed. In the case of `CCCC1OC(=O)C1CCCc1ccc(OC)cc1` (centres undefined), the inhibition was determined as 96% in data set [1] and 76% in [2].

The IC50 is the concentration that gives 50% inhibition. Take `CCC[C@H]1OC(=O)[C@@H]1CCCCc1ccccc1` (racemic): the inhibition in data set [1] was 100%; in data set [2], 88%; in [5], 25%; in [11], “Dose-dependent effect”. Further, the XI50 (mole fraction) in [3] worked out at 2.1e-06. Also, in [4], the IC50 was 1 nM. Besides, in data set [6], the inhibition result is “inactive”. The same molecule yielded an inhibition at 1 µM in data set [7] of 28%. In [8], this molecule displayed an inhibition at 10 µM of 41%. The Activity in data set [9] was 9.51%. Also, in data set [10], the Ratio IC50 was 22000.

`CCC[C@@H]1OC(=O)[C@@H]1CCCc1ccc(OC)cc1` (racemic): the inhibition came out at 85% in [1], 95% in data set [2] and 29% in [5]. In addition, the XI50 (mole fraction) in data set [3] turned out to be 0.038.

As to `CCC[C@H]1OC(=O)[C@@H]1CCCCc1ccc2ccccc2c1` (racemic), the figures for the inhibition in data set [1], in data set [2] and in data set [5] were 99%, 59% and 29%, respectively. Besides, the XI50 (mole fraction) in data set [3] was 9e-05.

On to `CCC[C@@H]1OC(=O)[C@@H]1CCCCc1ccc2ccccc2c1` (racemic), for which the inhibition was 95% in data set [1], 72% in data set [2] and less than 25% in data set [5]. The XI50 (mole fraction) in data set [3] came out at 0.0021.

For the molecule `CCCCCCC1OC(=O)C1CCCc1ccccc1` (centres undefined), the inhibition is 89% in data set [1], 91% in data set [2] and 47% in data set [5].

As for `CCCC1OC(=O)C1CCCCc1ccc2ccccc2c1` (centres undefined), the inhibition was determined as 97% in data set [1] and 71% in data set [2].

On to `CCC[C@@H]1OC(=O)[C@@H]1CCCc1ccc2ccccc2c1` (racemic), for which the inhibition in [1] is 81%; in [2], 89%; in [5], 27%.

Turning to `CCC[C@H]1OC(=O)[C@@H]1CCCc1ccc(OC)cc1` (racemic), the inhibition in data set [1] is 99%; in data set [2], 85%; in [5], 26%. Besides, the XI50 (mole fraction) in [3] was 0.00019.

For `CCCC1OC(=O)C1CCCc1ccccc1` (centres undefined), the inhibition in data set [1] was determined as 96%; in data set [2], 81%.

As for `O=C(CCCCc1ccccc1)C(F)(F)C(F)(F)F`, the inhibition in data set [5] was found to be 28%.

For `CCC[C@H]1OC(=O)[C@@H]1CCCc1ccc2ccccc2c1` (racemic), the inhibition in data set [1] turned out to be 98%; in [2] it was 73%; in data set [5], 30%. The XI50 (mole fraction) in data set [3] came to 0.0003.

With `COc1ccc(CCSCC(=O)c2noc(C(C)(C)C)n2)cc1`, in [3], the XI50 (mole fraction) amounted to 0.0057. In addition, the inhibition in data set [5] stood at 38%.

Turning to `CCCC1OC(=O)C1CCCCc1ccccc1` (centres undefined), the values for the inhibition in data set [1] and in data set [2] were 100% and 84%, respectively.

In the case of `CCC1OC(=O)C1CCCc1ccc2ccccc2c1` (centres undefined), the values for the inhibition in data set [1], in data set [2] and in [5] were 93%, 85% and 29%, respectively.

With `CCCCCCC1OC(=O)C1CCCc1ccc2ccccc2c1` (centres undefined), the inhibition in data set [1] amounted to 59%; in data set [2], 54%; in data set [5], 40%.

Regarding `CCC[C@@H]1OC(=O)[C@@H]1CCCc1ccccc1` (racemic), the inhibition in data set [1] is 92%; in data set [2], 97%; in data set [5] it was less than 25%.

As to `CCC[C@@H]1OC(=O)[C@@H]1CCCCc1ccccc1` (racemic), the inhibition amounted to 99% in [1], 94% in data set [2] and 34% in data set [5]. Besides, the XI50 (mole fraction) in data set [3] came to 0.007. Also, the IC50 in [4] is 3500 nM.

For the molecule `CCC[C@H]1OC(=O)[C@@H]1CCCc1ccccc1` (racemic), the inhibition was 99% in data set [1], 90% in data set [2] and 25% in [5]. In data set [3], the XI50 (mole fraction) was determined as 0.00019.

With `CCCCCCC1OC(=O)C1CCCc1ccc(-c2ccccc2)cc1` (centres undefined), the inhibition in [1] came to 78%; in data set [2], 58%; in [5], 40%.

With `COc1ccc(CCCCC(=O)C(F)(F)C(F)(F)F)cc1`, the inhibition in data set [5] was found to be 33%.

As for `CC1OC(=O)C1CCCc1ccc2ccccc2c1` (centres undefined), the values for the inhibition in [1], in data set [2] and in [5] were 89%, 85% and 26%, respectively.

Turning to `O=C(CCCCc1ccc2ccccc2c1)C(F)(F)F`, the inhibition in data set [5] was 37%.

For `CC(C)C1OC(=O)C1CCCc1ccccc1` (centres undefined), the values for the inhibition in data set [1], in [2] and in data set [5] were 93%, 85% and 29%, respectively.

Regarding `CCCC1OC(=O)C1CCCc1ccc2ccccc2c1` (centres undefined), the inhibition in [1] came out at 98%; in data set [2], 77%.
